Data: ChEMBL document CHEMBL4330087, “Synthesis, antimicrobial activity, attenuation of aminoglycoside resistance in MRSA, and ribosomal A-site binding of pyrene-neomycin conjugates” (Eur J Med Chem, 2019)
In brackets after ≈: the same amount, converted by molar mass. Activity calls are given as the source filed them. The rule behind the calls is not given here.

How the values were obtained:
Staphylococcus aureus [1] = assay: Antibacterial activity against NEO-sensitive Staphylococcus aureus 25923 after 15 to 20 hrs by CLSI protocol based microdilution assay; format: functional
Method in brief: (§1)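 CLSI broth microdilution on exponential-phase bacteria at ~3×10^5 cells/mL in cation-adjusted Mueller-Hinton broth. Serial 2-fold dilutions gave final concentrations of 50 to 0.78 μM; compound stocks were 10× in 10% DMSO. Incubated at 37 °C for 15-20 h, growth read at A595. Percent inhibition averaged over triplicates; MIC in μM.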

Staphylococcus aureus [2] = assay: Antibacterial activity against NEO-sensitive Staphylococcus aureus harboring NorA mutant after 15 to 20 hrs by CLSI protocol based microdilution assay; format: functional; method in brief: as §1
[3] = system: Staphylococcus epidermidis; assay: Antibacterial activity against NEO-sensitive Staphylococcus epidermidis 12384 after 15 to 20 hrs by CLSI protocol based microdilution assay; format: functional; method in brief: as §1
Staphylococcus aureus [4] = assay: Antibacterial activity against methicillin-resistant Staphylococcus aureus 33591 after 15 to 20 hrs by CLSI protocol based microdilution assay; format: functional; method in brief: as §1
Staphylococcus aureus [5] = assay: Antibacterial activity against methicillin-resistant Staphylococcus aureus A960649 after 15 to 20 hrs by CLSI protocol based microdilution assay; format: functional; method in brief: as §1
Staphylococcus aureus [6] = assay: Antibacterial activity against methicillin-resistant Staphylococcus aureus SU-5 after 15 to 20 hrs by CLSI protocol based microdilution assay; format: functional; method in brief: as §1
Staphylococcus aureus [7] = assay: Antibacterial activity against methicillin-resistant Staphylococcus aureus M0602 after 15 to 20 hrs by CLSI protocol based microdilution assay; format: functional; method in brief: as §1
Streptococcus pyogenes = assay: Antibacterial activity against NEO-resistant Streptococcus pyogenes C203 after 15 to 20 hrs by CLSI protocol based microdilution assay; format: functional; method in brief: as §1
Bacillus anthracis = assay: Antibacterial activity against NEO-sensitive Bacillus anthracis BA852 after 15 to 20 hrs by CLSI protocol based microdilution assay; format: functional; method in brief: as §1
[8] = system: Mycolicibacterium smegmatis; assay: Antibacterial activity against NEO-sensitive Mycobacterium smegmatis after 15 to 20 hrs by CLSI protocol based microdilution assay; format: functional; method in brief: as §1
Escherichia coli [9] = assay: Antibacterial activity against NEO-sensitive Escherichia coli ATCC 25922 after 15 to 20 hrs by CLSI protocol based microdilution assay; format: functional; method in brief: as §1
Escherichia coli [10] = assay: Antibacterial activity against NEO-sensitive Escherichia coli harboring TolC mutant after 15 to 20 hrs by CLSI protocol based microdilution assay; format: functional; method in brief: as §1
Escherichia coli [11] = assay: Antibacterial activity against multidrug-resistant Escherichia coli H4H after 15 to 20 hrs by CLSI protocol based microdilution assay; format: functional; method in brief: as §1
[12] = system: Mycolicibacterium smegmatis; assay: Antibacterial activity against NEO-sensitive Mycobacterium smegmatis at 6.25 uM after 15 to 20 hrs by CLSI protocol based microdilution assay relative to control; format: functional
Method in brief: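 Single-concentration screen at 6.25 μM against exponential-phase cultures, in duplicate, with NEO as reference. Enterococcus was grown in BHI broth, M. smegmatis in TS broth with 0.05% Tween 80, and all other strains in TS broth. The 1% DMSO water vehicle was added to broth (background) and culture (growth control). Incubation was 37 °C, humidified, 15-20 h. Result is percent growth inhibition.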

Escherichia coli [13] = assay: Antibacterial activity against multidrug-resistant Escherichia coli H4H at 6.25 uM after 15 to 20 hrs by CLSI protocol based microdilution assay relative to control; format: functional
Method in brief: (§2)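 Exponential-phase cultures were exposed to 6.25 μM compound in duplicate with neomycin as reference, at 37 °C in a humidified incubator for 15-20 h. Broth and culture controls received sterile water with 1% DMSO. Percent growth inhibition was calculated against the growth and background controls.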

Escherichia coli [14] = assay: Antibacterial activity against Escherichia coli O157:H7 at 6.25 uM after 15 to 20 hrs by CLSI protocol based microdilution assay relative to control; format: functional; method in brief: as §2
[15] = Inhibition of AAC(3)-4 (unknown origin)
[16] = Inhibition of APH(3')-1a (unknown origin)
Staphylococcus aureus [17] = assay: Antibacterial activity against NEO-sensitive Staphylococcus aureus C2 after 15 to 20 hrs by CLSI protocol based microdilution assay; format: functional
Method in brief: (§3)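 CLSI broth microdilution MIC in triplicate on exponential-phase cells, ~3×10^5 cells per mL in cation-adjusted Mueller-Hinton broth. Compound was added from 10× stocks in 10% DMSO as serial 2-fold dilutions, final 50 to 0.78 μM. Plates were incubated at 37 °C, humidified, 15-20 h. Growth was read as absorbance at 595 nm, and percent inhibition was averaged over triplicates.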

Staphylococcus aureus [18] = assay: Antibacterial activity against NEO-sensitive Staphylococcus aureus C1 after 15 to 20 hrs by CLSI protocol based microdilution assay; format: functional; method in brief: as §3
Staphylococcus aureus [19] = assay: Antibacterial activity against NEO-sensitive Staphylococcus aureus NRS77 after 15 to 20 hrs by CLSI protocol based microdilution assay; format: functional; method in brief: as §3
Ribosomal RNA A-site [20] = assay: Binding affinity to rRNA-A site in Escherichia coli S30 extract assessed as inhibition of protein translation after 20 mins; format: nucleic-acid assay
Ribosomal RNA A-site [21] = assay: Binding affinity to rRNA-A site in human MDA-MB-231 cells assessed as inhibition of protein translation; format: cell-based
[22] = Toxicity in Caenorhabditis elegans infected with methicillin-resistant Staphylococcus aureus assessed as effect on nematode larvae viability by measuring decrease in formazan production at 6.25 to 50 uM after 24 hrs by MTT assay relative to control
[23] = Toxicity in Caenorhabditis elegans infected with methicillin-resistant Staphylococcus aureus assessed as effect on nematode larvae viability by measuring decrease in formazan production at 3.13 to 1.56 uM after 24 hrs by MTT assay
Staphylococcus aureus [24] = assay: Antibacterial activity against NEO-sensitive Staphylococcus aureus 6538 after 15 to 20 hrs by CLSI protocol based microdilution assay; format: functional; method in brief: as §3

| Structure (SMILES) | MIC (Staphylococcus aureus [1]) | MIC (Staphylococcus aureus [2]) | MIC [3] | MIC (Staphylococcus aureus [4]) | MIC (Staphylococcus aureus [5]) | MIC (Staphylococcus aureus [6]) | MIC (Staphylococcus aureus [7]) | MIC (Streptococcus pyogenes) | MIC (Bacillus anthracis) | MIC [8] | MIC (Escherichia coli [9]) | MIC (Escherichia coli [10]) | MIC (Escherichia coli [11]) | Activity [12] | Activity (Escherichia coli [13]) | Activity (Escherichia coli [14]) | inhibition [15] | inhibition [16] | IC50 (Ribosomal RNA A-site [20]) | IC50 (Ribosomal RNA A-site [21]) | also measured |
| --- | --- | --- | --- | --- | --- | --- | --- | --- | --- | --- | --- | --- | --- | --- | --- | --- | --- | --- | --- | --- | --- |
| NC[C@@H]1O[C@H](O[C@H]2[C@@H](O)[C@H](O[C@@H]3[C@@H](O)[C@H](N)C[C@H](N)[C@H]3O[C@H]3O[C@H](CN)[C@@H](O)[C@H](O)[C@H]3N)O[C@@H]2CNC(=O)CCCc2ccc3ccc4cccc5ccc2c3c45)[C@H](N)[C@@H](O)[C@@H]1O | 12.5 µM (≈ 11 µg/mL) | 12.5 µM (≈ 11 µg/mL) | 12.5 µM (≈ 11 µg/mL) | 12.5 µM (≈ 11 µg/mL) | 12.5 µM (≈ 11 µg/mL) | 25 µM (≈ 22.1 µg/mL) | 25 µM (≈ 22.1 µg/mL) | 25 µM (≈ 22.1 µg/mL) | 12.5 µM (≈ 11 µg/mL) | 12.5 µM (≈ 11 µg/mL) | > 25 µM | 12.5 µM (≈ 11 µg/mL) | > 25 µM | 38% | 0% | 0% | Active | Active | – | – | – |
| NC[C@@H]1O[C@H](O[C@H]2[C@@H](O)[C@H](O[C@@H]3[C@@H](O)[C@H](N)C[C@H](N)[C@H]3O[C@H]3O[C@H](CN)[C@@H](O)[C@H](O)[C@H]3N)O[C@@H]2CSCCNC(=O)Cc2ccc3ccc4cccc5ccc2c3c45)[C@H](N)[C@@H](O)[C@@H]1O | – | 6.25 to 12.5 µM (≈ 5.73 to 11.5 µg/mL) | 6.25 µM (≈ 5.73 µg/mL) | – | 12.5 µM (≈ 11.5 µg/mL) | 25 µM (≈ 22.9 µg/mL) | 25 µM (≈ 22.9 µg/mL) | inactive | 6.25 µM (≈ 5.73 µg/mL) | 6.25 µM (≈ 5.73 µg/mL) | > 25 µM | 6.25 µM (≈ 5.73 µg/mL) | > 25 µM | 43% | – | – | Active | Active | 269 nM | 269 nM | MIC (Staphylococcus aureus [17]): 12.5 µM (≈ 11.5 µg/mL); MIC (Staphylococcus aureus [18]): 12.5 µM (≈ 11.5 µg/mL); MIC (Staphylococcus aureus [19]): 3.2 µM (≈ 2.93 µg/mL); Activity [22]: 50 to 75%; Activity [23]: Non-Toxic |
| NC[C@@H]1O[C@H](O[C@H]2[C@@H](O)[C@H](O[C@@H]3[C@@H](O)[C@H](N)C[C@H](N)[C@H]3O[C@H]3O[C@H](CN)[C@@H](O)[C@H](O)[C@H]3N)O[C@@H]2CSCCNC(=S)NCCCCCCNC(=O)CCCc2ccc3ccc4cccc5ccc2c3c45)[C@H](N)[C@@H](O)[C@@H]1O | 6.25 µM (≈ 6.89 µg/mL) | 6.25 µM (≈ 6.89 µg/mL) | 3.13 µM (≈ 3.45 µg/mL) | 25 µM (≈ 27.6 µg/mL) | 25 µM (≈ 27.6 µg/mL) | 50 µM (≈ 55.1 µg/mL) | 25 to 50 µM (≈ 27.6 to 55.1 µg/mL) | inactive | 3.13 µM (≈ 3.45 µg/mL) | 6.25 µM (≈ 6.89 µg/mL) | > 25 µM | 1.56 to 3.13 µM (≈ 1.72 to 3.45 µg/mL) | > 25 µM | 61% | 5 - 30% | 0% | Active | Active | 213 nM | 213 nM | – |
| NC[C@@H]1O[C@H](O[C@H]2[C@@H](O)[C@H](O[C@@H]3[C@@H](O)[C@H](N)C[C@H](N)[C@H]3O[C@H]3O[C@H](CN)[C@@H](O)[C@H](O)[C@H]3N)O[C@@H]2CSCCNC(=O)CCc2ccc3ccc4cccc5ccc2c3c45)[C@H](N)[C@@H](O)[C@@H]1O | – | – | – | – | – | – | – | – | – | – | – | – | – | 29% | inactive | – | Active | Active | – | – | MIC (Staphylococcus aureus [17]): 12.5 µM (≈ 11.6 µg/mL); MIC (Staphylococcus aureus [18]): 25 µM (≈ 23.3 µg/mL); MIC (Staphylococcus aureus [19]): 6.3 µM (≈ 5.86 µg/mL); MIC (Staphylococcus aureus [24]): 12.5 µM (≈ 11.6 µg/mL); Activity [22]: 50 to 75%; Activity [23]: Non-Toxic |
| NC[C@@H]1O[C@H](O[C@H]2[C@@H](O)[C@H](O[C@@H]3[C@@H](O)[C@H](N)C[C@H](N)[C@H]3O[C@H]3O[C@H](CN)[C@@H](O)[C@H](O)[C@H]3N)O[C@@H]2CSCCNC(=O)CCCc2ccc3ccc4cccc5ccc2c3c45)[C@H](N)[C@@H](O)[C@@H]1O | 12.5 µM (≈ 11.8 µg/mL) | 6.25 to 12.5 µM (≈ 5.9 to 11.8 µg/mL) | 6.25 µM (≈ 5.9 µg/mL) | 12.5 µM (≈ 11.8 µg/mL) | 12.5 µM (≈ 11.8 µg/mL) | 25 µM (≈ 23.6 µg/mL) | 25 µM (≈ 23.6 µg/mL) | 50 µM (≈ 47.2 µg/mL) | 6.25 µM (≈ 5.9 µg/mL) | 6.25 µM (≈ 5.9 µg/mL) | > 25 µM | 6.25 µM (≈ 5.9 µg/mL) | > 25 µM | 41% | <=30% | 3% | inactive | inactive | 927 nM | 927 nM | – |
| NC[C@@H]1O[C@H](O[C@H]2[C@@H](O)[C@H](O[C@@H]3[C@@H](O)[C@H](N)C[C@H](N)[C@H]3O[C@H]3O[C@H](CN)[C@@H](O)[C@H](O)[C@H]3N)O[C@@H]2CNC(=O)Cc2ccc3ccc4cccc5ccc2c3c45)[C@H](N)[C@@H](O)[C@@H]1O | – | – | – | – | – | – | – | – | – | – | – | – | – | 38% | inactive | 0% | Active | Active | 1280 nM | 1200 to 1280 nM | MIC (Staphylococcus aureus [17]): > 25 µM; MIC (Staphylococcus aureus [18]): > 25 µM; MIC (Staphylococcus aureus [19]): > 25 µM; MIC (Staphylococcus aureus [24]): > 25 µM |
